Results published in PMC6205205 (Medicinal chemistry (Shariqah (United Arab Emirates)), 2018).
Entries after “also recorded” stand apart in the source; their conditions may differ.

Columns and labels:
[1] = target: T1, IDH1(R132H) (Homo sapiens, UniProt O75874, R132H); experiment: IDH1; type: biochemical; conditions: for Inhibitory activity against IDH1(R132H), in words: compound screening at 50 μM
[2] = target: WT IDH1 (Homo sapiens, UniProt O75874); experiment: Enzyme inhibition of wild-type IDH1; type: biochemical
Sequence of WT IDH1 (O75874 whole entry): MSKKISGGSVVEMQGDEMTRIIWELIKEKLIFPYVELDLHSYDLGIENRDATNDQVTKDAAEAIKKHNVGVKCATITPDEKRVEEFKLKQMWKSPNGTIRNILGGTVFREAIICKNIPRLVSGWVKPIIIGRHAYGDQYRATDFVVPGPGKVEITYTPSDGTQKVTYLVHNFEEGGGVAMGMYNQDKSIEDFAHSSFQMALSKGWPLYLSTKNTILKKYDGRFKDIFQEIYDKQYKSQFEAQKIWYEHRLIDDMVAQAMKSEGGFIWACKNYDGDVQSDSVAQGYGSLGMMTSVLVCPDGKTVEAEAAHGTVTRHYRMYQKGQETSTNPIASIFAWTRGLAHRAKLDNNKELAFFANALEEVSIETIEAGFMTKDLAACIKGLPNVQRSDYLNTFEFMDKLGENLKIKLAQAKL

[3] = target: R132C IDH1 (Homo sapiens, UniProt O75874, R132C); experiment: Enzyme inhibition of R132C mutant IDH1; type: biochemical
Sequence of R132C IDH1 (O75874 whole entry R132C): as the sequence (O75874 whole entry) above, with R132C counted along it

[4] = tested on: BT142 glioma cells with R132H IDH1 mutation; experiment: Inhibition of proliferation of glioma stem-like cells; type: cell-based, human; conditions: 5 μM, 14 days treatment
Procedure, shortened: (§1)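 Patient-derived glioma cells grown as neurospheres in serum-free medium at 37 °C, 5% CO₂, 100% humidity. Cells seeded at 2000/well and exposed to increasing concentrations of test compound for 14 days. Viability read by Cell Counting Kit-8 following the kit protocol.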

[5] = tested on: BXD-3752 glioma cells without IDH1 mutation; experiment: as above; type: cell-based, human; conditions: 5 μM, 14 days treatment, no IDH1 mutation
Procedure, shortened: as §1

[6] = target: T1, IDH1(R132H); experiment: Steady-state kinetic study, mode of inhibition; type: biochemical
Procedure, shortened: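 IDH1(R132H) was expressed in E. coli and purified. Initial velocities were taken as the linear rate of NADPH consumption, followed by UV absorbance at 340 nm. Test compound, α-KG and NADPH levels were each varied. Data were fitted to competitive, noncompetitive and uncompetitive models, and the best model was chosen by highest R² and lowest AICc.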

T1 sequence (O75874 whole entry R132H): as the sequence (O75874 whole entry) above, with R132H counted along it

O=S(=O)(Nc1cc(Oc2ccccc2)c(O)c2ccccc12)c1ccc(Br)cc1 [Compound 1, 4-bromo-N-(4-hydroxy-3-phenoxynaphthalen-1-yl)benzenesulfonamide]
Ki [1]: 8.2 µM

O=S(=O)(Nc1cc(Br)c(O)c2ccccc12)c1ccc(Br)cc1 [Compound 2, 4-bromo-N-(3-bromo-4-hydroxynaphthalen-1-yl)benzenesulfonamide]
Ki [2]: > 50 µM
Ki [1]: 4.1 µM
Fold increased inhibitory activity relative to compound 1 ([1]; IDH1(R132H), vs compound 1): ~ 2 fold
Ki [3]: > 50 µM

Cc1ccc(-c2cc(NS(=O)(=O)c3ccc(C)cc3)c3ccccc3c2O)cc1 [Compound 3, N-(4-hydroxy-3-(p-tolyl)naphthalen-1-yl)-4-methylbenzenesulfonamide]
Inhibitory activity against IDH1(R132H), in words [1]: inactive
Activity against proliferation of BT142 glioma cells [4]: did not exhibit activity
Activity against proliferation of BXD-3752 glioma cells [5]: did not exhibit activity

O=S(=O)(Nc1cc(-c2ccc3ccccc3c2)c(O)c2ccccc12)c1ccc(Br)cc1 [Compound 4, 4-bromo-N-(1-hydroxy-[2,2’-binaphthalen]-4-yl)benzenesulfonamide]
Inhibitory activity against IDH1(R132H), in words [1]: inactive

O=C(O)CCc1cc(NS(=O)(=O)c2ccc(Br)cc2)c2ccccc2c1O [Compound 5, 3-(4-((4-bromophenyl)sulfonamido)-1-hydroxynaphthalen-2-yl)propanoic acid]
Ki [1]: 17.5 µM

O=P(O)(O)CCc1cc(NS(=O)(=O)c2ccc(Br)cc2)c2ccccc2c1O [Compound 6, (2-(4-((4-bromophenyl)sulfonamido)-1-hydroxynaphthalen-2-yl)ethyl)phosphonic acid]
Ki [1]: 2.4 µM

COc1ccc(S(=O)(=O)Nc2cc(CCC(=O)O)c(O)c3ccccc23)cc1 [Compound 7, 3-(1-hydroxy-4-((4-methoxyphenyl)sulfonamido)naphthalen-2-yl)propanoic acid]
Ki [1]: 10.2 µM

O=S(=O)(Nc1cc(Br)c(O)c2ccccc12)c1ccc(F)cc1 [Compound 8, N-(3-bromo-4-hydroxynaphthalen-1-yl)-4-fluorobenzenesulfonamide]
Ki [1]: ~25 µM

Cc1ccc(S(=O)(=O)Nc2cc(Br)c(O)c3ccccc23)cc1 [Compound 9, N-(3-bromo-4-hydroxynaphthalen-1-yl)-4-methylbenzenesulfonamide]
Ki [2]: > 50 µM
Ki [1]: 1.2 µM
Fold more active than compound 2 ([1]; IDH1(R132H), vs compound 2): ~ 4 ×
Activity against proliferation of BT142 glioma cells [4]: strongly inhibited the growth; also recorded: strong activity
Mode of inhibition against the cofactor NADPH ([6]; variable NADPH, Michaelis-Menten plot): noncompetitive mode of action; also recorded: non-competitive inhibitor
Mode of inhibition against the substrate α-KG ([6]; variable α-KG, Lineweaver-Burk plot): competitive inhibitor
Ki [3]: > 50 µM
Activity against proliferation of BXD-3752 glioma cells [5]: did not show activity; also recorded: did not significantly affect growth

O=S(=O)(Nc1cc(Br)c(O)c2ccccc12)c1ccc(-c2ccccc2)cc1 [Compound 10, N-(3-bromo-4-hydroxynaphthalen-1-yl)-[1,1’-biphenyl]-4-sulfonamide]
Ki [2]: > 50 µM
Ki [1]: 0.6 µM
Activity against proliferation of BT142 glioma cells [4]: strongly inhibited the growth; also recorded: strong activity
Ki [3]: 36 µM
Activity against proliferation of BXD-3752 glioma cells [5]: did not show activity; also recorded: did not significantly affect growth

O=S(=O)(Nc1cc(Br)c(O)c2ccccc12)c1ccc2ccccc2c1 [Compound 11, N-(3-bromo-4-hydroxynaphthalen-1-yl)naphthalene-2-sulfonamide]
Ki [2]: > 50 µM
Ki [1]: 0.8 µM
Ki [3]: > 50 µM

Cc1ccc(S(=O)(=O)Nc2ccc(O)c3ccccc23)cc1 [Compound 12, N-(4-hydroxynaphthalen-1-yl)-4-methylbenzenesulfonamide]
Ki [1]: 6.8 µM
Fold less active than compound 9 ([1]; IDH1(R132H), vs compound 9): ~ 6 fold

O=S(=O)(Nc1ccc(O)c2ccccc12)c1ccccc1 [Compound 13, N-(4-hydroxynaphthalen-1-yl)benzenesulfonamide]
Ki [1]: 11.1 µM

O=S(=O)(Nc1ccc(O)c(Oc2ccccc2)c1)c1ccc(Br)cc1 [Compound 14, 4-bromo-N-(4-hydroxy-3-phenoxyphenyl)benzenesulfonamide]
Inhibitory activity against IDH1(R132H), in words [1]: Devoid of activity

O=S(=O)(Nc1ccc(O)cc1)c1ccc(Br)cc1 [Compound 17, 4-bromo-N-(4-hydroxyphenyl)benzenesulfonamide]
Ki [1]: 7.3 µM

O=S(=O)(Nc1cccc(Br)c1)c1ccc(Br)cc1 [Compound 18, 4-bromo-N-(3-bromophenyl)benzenesulfonamide]
Ki [1]: 9 µM

O=S(=O)(Nc1ccccc1)c1ccc(Br)cc1 [Compound 19, 4-bromo-N-phenylbenzenesulfonamide]
Inhibitory activity against IDH1(R132H), in words [1]: inactive

O=S(=O)(Nc1ccc(F)c(Cl)c1)c1ccc(Br)cc1 [Compound 20, 4-bromo-N-(3-chloro-4-fluorophenyl)benzenesulfonamide]
Ki [1]: 16.1 µM
